Compound activity: PubChem, several laboratories
Lmaj promast: Leishmania major promastigote growth inhibition, primary screen; inhibition, % at 10 µM; Leishmania major promastigotes, resazurin fluorescence viability; 200,000 tested, 9% active; in the data active = inhibition above about 50%;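 also: promastigotes grown with compound for 44 hours at 28 °C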
HCT116 bCat-KO: primary screen for growth suppressors in beta-catenin knockout HCT116 cells (colon tumor, human) | HCT116 beta-catenin knockout viability, CellTiter-Glo, 60 h; hits give low values | viability, % at 10 µM | 140,000 tested, 1.5% active | AID 818, 2007;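 active = viability at or under a set limit, the compound median less 4 SD, cut at about 6% in these data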;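 also: 0% = Hyamine 1622 control at 20 µM and 100% = untreated cell control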
TNAP inh no acc: human TNAP enzyme inhibitors, primary screen, biochemical, luminescent, no phosphate acceptor, uHTS. AID 1012, 2008. purified TNAP, CDP-star luminescence, 30 min. 200,000 tested, 0.26% active. inhibition, % at 20 µM;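 active = tissue-nonspecific alkaline phosphatase inhibition above about 50% at 20 µM in the single-dose screen, limit read from the data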;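 also: 0% = DMSO negative control and 100% = EDTA positive control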
Target sequence (P05186 whole entry, looked up): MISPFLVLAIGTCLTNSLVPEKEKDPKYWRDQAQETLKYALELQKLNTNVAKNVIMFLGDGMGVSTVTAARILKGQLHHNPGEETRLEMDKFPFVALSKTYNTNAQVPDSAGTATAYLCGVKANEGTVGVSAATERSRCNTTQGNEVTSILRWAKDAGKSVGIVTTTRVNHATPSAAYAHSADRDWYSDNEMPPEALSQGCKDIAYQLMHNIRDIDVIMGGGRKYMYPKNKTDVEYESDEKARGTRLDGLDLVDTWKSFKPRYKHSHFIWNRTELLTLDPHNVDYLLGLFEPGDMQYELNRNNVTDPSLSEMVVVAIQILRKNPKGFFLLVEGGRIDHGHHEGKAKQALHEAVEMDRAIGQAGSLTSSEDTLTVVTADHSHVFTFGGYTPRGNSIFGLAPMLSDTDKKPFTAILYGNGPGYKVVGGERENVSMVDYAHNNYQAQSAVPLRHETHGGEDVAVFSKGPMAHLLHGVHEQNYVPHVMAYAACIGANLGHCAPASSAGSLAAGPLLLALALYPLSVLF
TNAP inh hi DEA: human TNAP enzyme inhibitors, primary screen, biochemical, luminescent, high phosphate acceptor level, uHTS | purified TNAP, CDP-star luminescence, 1 M DEA | inhibition, % at 20 µM | 200,000 tested, 0.03% active | AID 1135, 2008;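 active = over 50% inhibition of tissue-nonspecific alkaline phosphatase at 20 µM in the single-dose screen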;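 also: plate controls were DMSO wells for no effect and EDTA-quenched wells as full inhibition for full effect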
TNAP act hiacc: TNAP activators at high phosphate acceptor level, primary screen, biochemical, luminescence, uHTS. Alkaline phosphatase, tissue-nonspecific isozyme (Homo sapiens), P05186. purified TNAP, CDP-star luminescence, 1 M DEA, 30 min; hits give high values; 0 = EDTA background, 1 = DMSO-only activity. activation factor at 20 µM. 200,000 tested, under 10 active. AID 1136, 2008;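 active = activation factor at least 2 at 20 µM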
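system = human TNAP | amount = enzyme diluted 1/800 final | reagent = 100 µM CDP-star substrate | signal = luminescent substrate turnover signal | dosing = one dose, 20 µM | benchmarks = EDTA negative control, DMSO positive control | measure = activation factor | timing = 30 min reaction, room temperature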
PTEN del growth: growth suppression of PTEN-null HCT116, primary screen, cell-based, CellTiter-Glo; HCT116 PTEN-null viability, 60 h; hits give low values; 140,000 tested, 1.2% active; viability, % at 10 µM;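 active = viability at or below a set limit, 4 SD under the median of all tested compounds, cut at about 3.7% in these data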;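 also: PTEN knockout HCT116 line with beta catenin targeted HCT116 as companion control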
* hit, by the source's call. Hits are enriched below; roughly 9.6% of the tested compounds scored in any of these assays.

`O=C1c2cccc(O)c2C(=O)c2c(O)cccc21` gave Lmaj promast -8, HCT116 bCat-KO 45, TNAP inh no acc 20, TNAP inh hi DEA 24, TNAP act hiacc 0.8 and PTEN del growth 43.
Screening COc1cc(/C=N/OCC(=O)Nc2cc(C)cc(C)c2)ccc1OCc1ccc(Cl)cc1 returned Lmaj promast 96*, HCT116 bCat-KO 88, TNAP inh no acc -17, TNAP inh hi DEA 2, TNAP act hiacc 1 and PTEN del growth 81.
`O=C(CSc1nc2c(sc3ccccc32)c(=O)n1CCCN1CCOCC1)NCC1CCCO1` (stereo unspecified) gave Lmaj promast 2, TNAP inh no acc -17, TNAP inh hi DEA -2 and TNAP act hiacc 1.
Screening O=C(CN(c1ccc2c(c1)OCCO2)S(=O)(=O)c1ccccc1)NCc1ccco1 returned Lmaj promast 92*, HCT116 bCat-KO 93, TNAP inh no acc -11, TNAP inh hi DEA -4, TNAP act hiacc 1 and PTEN del growth 92.
`CCN(CC)CCN1C(=O)c2ccccc2NC1c1ccc(C)cc1` (stereo unspecified) gave Lmaj promast 57*, HCT116 bCat-KO 87, TNAP inh no acc -4, TNAP inh hi DEA 1, TNAP act hiacc 1 and PTEN del growth 96.
O=C(Nc1nc2ccccc2s1)c1ccc2c(c1)S(=O)(=O)c1ccccc1C2=O was read as Lmaj promast 3, TNAP inh no acc -2, TNAP inh hi DEA 3 and TNAP act hiacc 1.
Screening CCOc1ccc(OCCOCCNCCOC)cc1 returned Lmaj promast 70*, HCT116 bCat-KO 93, TNAP inh no acc -6, TNAP inh hi DEA 0, TNAP act hiacc 1 and PTEN del growth 98.
For O=C(Nc1ncc(Cc2ccc(SC(F)F)cc2)s1)c1ccc(OC(F)F)cc1 the results were Lmaj promast -4, HCT116 bCat-KO 10, TNAP inh no acc -6, TNAP inh hi DEA -5, TNAP act hiacc 1 and PTEN del growth 11.
Cc1ccc(C)c(OCC(O)CN2CCC(C)CC2)c1C (stereo unspecified) was read as Lmaj promast 100*, HCT116 bCat-KO 52, TNAP inh no acc -11, TNAP inh hi DEA -6, TNAP act hiacc 1.1 and PTEN del growth 56.
`Cc1cc(NC(=O)c2cccc(Oc3ccccc3)c2)n[nH]1` gave Lmaj promast -10, TNAP inh no acc -94, TNAP inh hi DEA -4 and TNAP act hiacc 1.
Screening Cc1ccc(CN(C(=O)CNC(=O)c2cccs2)C(C(=O)NCC2CCCO2)c2ccccc2)cc1 (stereo unspecified) returned Lmaj promast -4, HCT116 bCat-KO 71, TNAP inh no acc -8, TNAP inh hi DEA -4, TNAP act hiacc 1 and PTEN del growth 70.
Screening O=C(O)c1ccccc1-c1nc2cc(Cl)ccc2c(=O)n1O returned Lmaj promast -16, TNAP inh no acc -13, TNAP inh hi DEA -3 and TNAP act hiacc 1.
CC(=O)Nc1ccc(S(=O)(=O)Nc2ncccn2)cc1 was read as Lmaj promast -9, HCT116 bCat-KO 103, TNAP inh no acc -13, TNAP inh hi DEA -5, TNAP act hiacc 1.1 and PTEN del growth 105.
Screening CN1CCN(c2nc(-c3ccccc3)c3cc(Cl)ccc3n2)CC1 returned Lmaj promast 86*, HCT116 bCat-KO 56, TNAP inh no acc 11, TNAP inh hi DEA -2, TNAP act hiacc 1 and PTEN del growth 44.
`CCN(CC)CCNC(=O)c1cc2c(-c3ccc(Cl)cc3)nn(C)c2s1` gave Lmaj promast 100*, HCT116 bCat-KO 1.5*, TNAP inh no acc -12, TNAP inh hi DEA -6, TNAP act hiacc 1.1 and PTEN del growth 1.1*.
Screening COc1ccc(NC(=O)c2c(F)cccc2F)cc1S(=O)(=O)Nc1ccc(Br)cc1 returned Lmaj promast 52*, HCT116 bCat-KO 81, TNAP inh no acc -13, TNAP inh hi DEA 0, TNAP act hiacc 1 and PTEN del growth 87.
`CC(CCc1ccccc1)NC(=O)Cc1ccc([N+](=O)[O-])cc1` (stereo unspecified) gave Lmaj promast 65*, HCT116 bCat-KO 85, TNAP inh no acc -7, TNAP inh hi DEA -3, TNAP act hiacc 1 and PTEN del growth 93.
